One block for each compound: values may come before it. The source made the active and inactive calls.
Legend:
Mus musculus [1] = test: Antinociceptive activity in OF1 mouse acute central pain model at 150 mg/kg, po administered with EtOH/PEG400/water after 40 mins by hot plate test relative to vehicle-treated control; assay type: functional
Summary of the method: (§1)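 Oral gavage in male OF1 mice, vehicle EtOH/PEG400/H2O (10/40/50); 150 mg/kg for single-dose lines. Hot plate (52 ± 1 °C) jump latency read at 20, 40 and 60 min, 240 s cutoff, % MPE. […] ANOVA + Newman–Keuls or Bonferroni.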

Mus musculus [2] = test: Antinociceptive activity in OF1 mouse acute central pain model at 150 mg/kg, po administered with EtOH/PEG400/water after 20 mins by hot plate test relative to vehicle-treated control; assay type: functional; summary of the method: as §1
Mus musculus [3] = test: Antinociceptive activity in OF1 mouse acute central pain model at 150 mg/kg, po administered with EtOH/PEG400/water after 60 mins by hot plate test relative to vehicle-treated control; assay type: functional; summary of the method: as §1
Mus musculus [4] = test: Antinociceptive activity in OF1 mouse acute central pain model at 20 mg/kg, iv after 10 mins by hot plate test relative to vehicle-treated control; assay type: functional
Summary of the method: (§2)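 Male OF1 mice, iv dosing in water/mannitol (50 mg/mL) vehicle. Hot plate at 52 ± 1 °C read 10 min post-injection. Jump latency with a 240 s cutoff, expressed as % MPE. n = 10 per group. ANOVA with Newman–Keuls or Bonferroni tests versus vehicle.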

Mus musculus [5] = test: Antinociceptive activity in OF1 mouse persistent pain model assessed as reduction of formalin-induced paw licking at 50 mg/kg, po administered with EtOH/methyl cellulose in water 30 mins prior to formalin challenge measured after 1 to 5 mins relative to vehicle-treated control; assay type: functional; design: scale not given: the % may be the effect or the level left
Summary of the method: (§3)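 Male OF1 mice gavaged with 50 mg/kg in ethanol/methylcellulose 0.5% in water (1.5/98.5), 30 or 90 min before a plantar sc injection of 5% formalin (20 μL in saline). Licking time recorded over 0–5 min (early phase). n = 5–7 per group. ANOVA + Bonferroni versus vehicle.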

Mus musculus [6] = test: Antinociceptive activity in OF1 mouse persistent pain model assessed as reduction of formalin-induced paw licking at 50 mg/kg, po administered with EtOH/methyl cellulose in water 90 mins prior to formalin challenge measured after 1 to 5 mins relative to vehicle-treated control; assay type: functional; design: scale not given: the % may be the effect or the level left; summary of the method: as §3
Mus musculus [7] = test: Antinociceptive activity in OF1 mouse acute central pain model at 10 mg/kg, iv administered with EtOH/Tween80/water after 10 mins by hot plate test relative to vehicle-treated control; assay type: functional
Summary of the method: (§4)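 Male OF1 mice dosed iv in ethanol/Tween80/water (1/1/8). Jump latency on a 52 ± 1 °C hot plate (240 s cutoff) read 10 min after injection, expressed as mean % MPE ± SEM. n = 18–21 per group for dose–response, n = 8 for 10 mg/kg comparisons. ED50 taken from dose–response. ANOVA + Bonferroni.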

Mus musculus [8] = test: Activity in OF1 mouse acute central pain model at 10 mg/kg, iv administered as single dose by hot plate test; assay type: functional, organism-based; design: dose 10 mg/kg
Mus musculus [9] = test: Activity in OF1 mouse acute central pain model at 150 mg/kg, po administered as single dose by hot plate test; assay type: functional, organism-based; design: dose 150 mg/kg
Summary of the method: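 Hot plate at 52 ± 1 °C, male OF1 mice. Single oral dose of 150 mg/kg. Jump latency recorded with a 240 s cutoff and converted to % MPE against control latency.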

Mus musculus [10] = test: Antinociceptive activity in OF1 mouse acute central pain model at 40 mg/kg, iv after 10 mins by hot plate test relative to vehicle-treated control; assay type: functional; summary of the method: as §2
Mus musculus [11] = test: Antinociceptive activity in OF1 mouse acute central pain model at 60 mg/kg, iv after 10 mins by hot plate test relative to vehicle-treated control; assay type: functional; summary of the method: as §2
Mus musculus [12] = test: Antinociceptive activity in iv dosed CD1 mouse administered with EtOH/cremophor/water after 10 mins by hot plate test; assay type: functional
Mus musculus [13] = test: Antinociceptive activity in po dosed CD1 mouse after 45 mins by hot plate test; assay type: functional; conditions: 0.75 h
Mus musculus [14] = test: Antinociceptive activity in OF1 mouse acute central pain model assessed as time duration of action at 150 mg/kg, po administered with EtOH/PEG400/water after 20 to 60 mins by hot plate test relative to vehicle-treated control; assay type: functional; summary of the method: as §1
Mus musculus [15] = test: Antinociceptive activity in OF1 mouse acute central pain model assessed as jump latency at 10 mg/kg, iv after 10 mins by hot plate test relative to vehicle-treated control in presence of naloxone; assay type: functional, organism-based; design: dose 10 mg/kg
Summary of the method: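 Naloxone 0.5 mg/kg given sc before the test compound (10 mg/kg iv) in male OF1 mice. Hot plate (52 ± 1 °C) jump latency measured, 240 s cutoff. n = 7–10 per group. ANOVA followed by Bonferroni versus vehicle and versus drug alone.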

Rattus norvegicus [16] = test: Prodrug activation in rat plasma at 200 mg, po after 30 mins by LC/MS/MS analysis; conditions: 0.5 h
Mus musculus [17] = test: Antihyperalgesic activity in OF1 mouse neuropathic pain model assessed as increase in partial sciatic nerve ligation-induced reduction in thermal threshold at 25 mg/kg, po by plantar test relative to vehicle-treated control; assay type: functional, organism-based; design: dose 25 mg/kg
Summary of the method: (§5)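 Partial ligation of 33–50% of the sciatic nerve in male OF1 mice; sham mice operated without ligation. Tested days 10–20 post-surgery, before and 20 min after 25 mg/kg po. Mechanical threshold by von Frey filaments; thermal latency by plantar test (8–10 s baseline, 20 s cutoff, mean of three trials at 5 min intervals). Ipsilateral and contralateral paws tested. n = 6–9 per group.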

Mus musculus [18] = test: Antinociceptive activity in OF1 mouse acute central pain model assessed as time duration of action at 40 mg/kg, iv administered with water/mannitol after 10 mins by hot plate test relative to vehicle-treated control; assay type: functional
Rattus norvegicus [19] = test: Antinociceptive activity in Sprague-Dawley rat acute centrospinal nociception model at 100 mg/kg, po after 20 mins by tail flick test relative to vehicle-treated control; assay type: functional
Mus musculus [20] = test: Antinociceptive activity in iv dosed OF1 mouse acute central pain model assessed as jump latency administered with water/mannitol after 10 mins by hot plate test relative to vehicle-treated control; assay type: functional; summary of the method: as §2
Rattus norvegicus [21] = test: Antinociceptive activity in iv dosed Sprague-Dawley rat acute centrospinal nociception model administered with EtOH/Tween80/water after 10 to 20 mins by tail flick test relative to vehicle-treated control; assay type: functional, organism-based; conditions: TDE = time-dependent effect
Mus musculus [22] = test: Antinociceptive activity in po dosed OF1 mouse acute central pain model administered with EtOH/PEG400/water after 20 mins by hot plate test relative to vehicle-treated control; assay type: functional; summary of the method: as §1
Mus musculus [23] = test: Antiallodynic activity in OF1 mouse neuropathic pain model assessed as increase in partial sciatic nerve ligation-induced reduction of threshold for paw withdrawal at 25 mg/kg, po after 20 mins by von frey test relative to vehicle-treated control; assay type: functional; design: scale not given: the % may be the effect or the level left; summary of the method: as §5
Mus musculus [24] = test: Antinociceptive activity in OF1 mouse acute central pain model at 10 mg/kg, iv after 10 mins by hot plate test relative to vehicle-treated control; assay type: functional
Rattus norvegicus [25] = test: Antinociceptive activity in Sprague-Dawley rat acute centrospinal nociception model at 20 mg/kg, iv administered with EtOH/Tween80/water after 10 mins by tail flick test relative to vehicle-treated control
Mus musculus [26] = test: Antinociceptive activity in iv dosed OF1 mouse acute central pain model assessed as jump latency administered with EtOH/Tween80/water after 10 mins by hot plate test relative to vehicle-treated control; assay type: functional; summary of the method: as §4

SMILES: CCOC(=O)OC(OC(=O)CNC(=O)[C@@H](CSSC[C@@H](N)CCSC)Cc1ccccc1)C(C)C (stereo partly drawn)
- Activity (Mus musculus [1]): 18%
- Activity (Mus musculus [2]): 46%
- Activity (Mus musculus [3]): 0%

SMILES: CCOC(=O)COC(=O)[C@H](C)NC(=O)C(CSSC[C@@H](N)CCSC)Cc1ccsc1 (stereo partly drawn)
- Activity (Mus musculus [4]): 32%

SMILES: CCOC(=O)OC(C)OC(=O)CNC(=O)[C@@H](CSSC[C@@H](N)CC[S+](C)[O-])Cc1ccccc1.O=CO (stereo partly drawn)
- Activity (Mus musculus [5]): 54%
- Activity (Mus musculus [6]): 41%
- Activity (Mus musculus [7]): 30%

SMILES: CSCC[C@H](N)CSSCC(Cc1ccsc1)C(=O)N[C@@H](C)C(=O)OC[C@H](COC(C)=O)OC(C)=O (stereo partly drawn)
- Activity (Mus musculus [4]): 29%

SMILES: CCOC(=O)OC(C)OC(=O)[C@H](C)NC(=O)C(CSSC[C@@H](N)CCSC)Cc1ccsc1 (stereo partly drawn)
- Activity (Mus musculus [4]): 44%

SMILES: CSCC[C@H](N)CSSC[C@@H](Cc1ccccc1)C(=O)NCC(=O)O
- Activity (Mus musculus [8]): inactive
- Activity (Mus musculus [9]): inactive

SMILES: CSCC[C@H](N)CSSCC(Cc1ccsc1)C(=O)N[C@@H](C)C(=O)O (stereo partly drawn)
- Activity (Mus musculus [8]): inactive
- Activity (Mus musculus [9]): inactive

SMILES: CSCC[C@H](N)CSSC[C@@H](Cc1ccccc1)C(=O)N[C@H](C(=O)O)[C@@H](C)O
- Activity (Mus musculus [8]): inactive
- Activity (Mus musculus [9]): inactive

SMILES: CCOC(=O)OC(C)OC(=O)[C@@H](NC(=O)[C@@H](CSSC[C@@H](N)CCSC)Cc1ccccc1)C(C)O (stereo partly drawn)
- Activity (Mus musculus [10]): 61%
- Activity (Mus musculus [11]): 84%
- Activity (Mus musculus [4]): 29%

SMILES: CSCC[C@H](N)CSSCC(Cc1ccsc1)C(=O)N[C@@H](C)C(=O)OC(CO)CO (stereo partly drawn)
- Activity (Mus musculus [4]): 22%

SMILES: CCC(=O)OC(OC(=O)CNC(=O)[C@@H](CSSC[C@@H](N)CCSC)Cc1ccccc1)C(C)C (stereo partly drawn)
- Activity (Mus musculus [1]): 24%
- Activity (Mus musculus [2]): 32%
- Activity (Mus musculus [3]): 8%

SMILES: C[S+]([O-])CC[C@H](N)CSSC[C@@H](Cc1ccccc1)C(=O)NCC(=O)O (stereo partly drawn)
- Activity (Mus musculus [8]): inactive
- Activity (Mus musculus [9]): inactive

SMILES: CSCC[C@H](N)CSSCC(Cc1ccsc1)C(=O)N[C@@H](C)C(=O)OC[C@H]1O[C@@H](O)[C@H](O)[C@@H](O)[C@@H]1O (stereo partly drawn)
- Activity (Mus musculus [4]): 10%

SMILES: CSCC[C@H](N)CSSCC(Cc1ccsc1)C(=O)N[C@@H](C)C(=O)OCCS(C)(=O)=O (stereo partly drawn)
- Activity (Mus musculus [4]): 22%

SMILES: CSCC[C@H](N)CSSC[C@@H](Cc1ccccc1)C(=O)N[C@@H](C)C(=O)OCc1ccccc1
- ED50 (Mus musculus [12]): 3 mg/kg
- ED50 (Mus musculus [13]): 410 mg/kg

- Drug metabolism (Rattus norvegicus [16]): 98%
SMILES: CCOC(=O)OC(C)OC(=O)CNC(=O)[C@@H](CSSC[C@@H](N)CCSC)Cc1ccccc1.O=CO (stereo partly drawn)
- Time (Mus musculus [14]): <1 h
- Activity (Mus musculus [15]): inactive
- Activity (Mus musculus [10]): 97%
- Activity (Mus musculus [17]): Active
- Time (Mus musculus [18]): <40 min
- Activity (Mus musculus [1]): 28%
- Activity (Mus musculus [2]): 58%
- Activity (Mus musculus [5]): 41%
- Activity (Rattus norvegicus [19]): 10%
- Activity (Mus musculus [20]): Dose-dependent effect
- ED50 (Mus musculus [20]): 16 mg/kg
- Activity (Rattus norvegicus [21]): tde
- ED50 (Mus musculus [22]): 133 mg/kg
- Activity (Mus musculus [6]): 41%
- Activity (Mus musculus [23]): 51%
- Activity (Mus musculus [3]): 7%
- Activity (Mus musculus [24]): 35%
- Activity (Mus musculus [7]): 78%
- Emax at 20 mg/kg (Rattus norvegicus [25]): 40%
- Activity (Mus musculus [26]): Dose-dependent effect
- ED50 (Mus musculus [26]): 4.5 mg/kg
- Activity (Mus musculus [4]): 58%

SMILES: CSCC[C@H](N)CSSCC(Cc1ccsc1)C(=O)N[C@@H](C)C(=O)OC(COC(C)=O)COC(C)=O (stereo partly drawn)
- Activity (Mus musculus [4]): 40%

SMILES: CCC(=O)OC(OC(=O)CNC(=O)[C@@H](CSSC[C@@H](N)CCSC)Cc1ccccc1)C1CCCCC1 (stereo partly drawn)
- Activity (Mus musculus [1]): 10%
- Activity (Mus musculus [2]): 8%
- Activity (Mus musculus [3]): 12%

SMILES: CCOC(=O)OC(OC(=O)CNC(=O)[C@@H](CSSC[C@@H](N)CCSC)Cc1ccccc1)C1CCCCC1 (stereo partly drawn)
- Activity (Mus musculus [1]): 3%
- Activity (Mus musculus [2]): 17%
- Activity (Mus musculus [3]): 8%
